Data reported in ChEMBL document CHEMBL1132715, “Comparative molecular field analysis of hydantoin binding to the neuronal voltage-dependent sodium channel” (J Med Chem, 1999).

Columns and labels:
[1] = Partition coefficient (logP); type: physicochemical; conditions: octanol/water
[2] = target: Sodium channel alpha subunits; brain (Types I, II, III) (Rattus norvegicus, UniProt P04775+P04774+P08104); test: In vitro inhibition of Voltage-gated sodium channel by the displacement of [3H]batrachotoxin A 20-alpha-benzoate in rat brain cerebral cortex synaptoneurosomes; type: tissue-based
Method in brief: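 Rat cerebral cortex gray matter synaptoneurosomes (~1 mg protein), washed in HEPES/choline chloride buffer pH 7.4 and stored at –70 °C. […] Filtration read-out; nonspecific binding taken with 300 μM veratridine. Points run in triplicate; IC50 by Probit analysis, using only 10–90% inhibition.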

Row | logP ([1]; read-out: logP) | logP [1] | SMILES | IC50 [2] [µM]
1 | 1.46 | – | O=C1NC(=O)C2(CCCc3ccccc32)N1 (stereo unspecified) | –
2 | 0.96 | – | O=C1NC(=O)C2(CCc3ccccc32)N1 (stereo unspecified) | –
3 | 2.46 | – | O=C1NC(=O)C2(CCCCCc3ccccc32)N1 (stereo unspecified) | –
4 | 1.52 | – | CC12C(=O)NC(=O)N1CCc1ccccc12 (stereo unspecified) | –
5 | 2.96 | – | CCCCC1(c2ccc(C)cc2)NC(=O)NC1=O (stereo unspecified) | –
6 | 1.96 | – | O=C1NC(=O)C2(CCCCc3ccccc32)N1 (stereo unspecified) | –
7 | 2.96 | – | CCCCC1(c2cccc(C)c2)NC(=O)NC1=O (stereo unspecified) | –
8 | 2.96 | – | CCCCC1(c2ccccc2C)NC(=O)NC1=O (stereo in doubt; 14a) | –
9 | – | 2.96 | CCCCC1(c2ccccc2C)NC(=O)NC1=O (stereo in doubt; 14b) | –
10 | 2.13 | – | NC(=O)N1c2ccccc2C=Cc2ccccc21 [CARBAMAZEPINE] | –

Row | SMILES | logP ([1]; read-out: logP) | logP [1] | IC50 [2] [µM]
11 | CCCCCCCC(O)(C(N)=O)c1ccccc1 (stereo unspecified) | 3.7 | – | 9
12 | CCCCCCC1(c2ccccc2)NC(=O)NC1=O (stereo unspecified) | 3.4 | – | 13
13 | CCN1C(=O)NC(=O)C1(C)c1ccccc1 (stereo unspecified) | 2.02 | – | –
14 | CCCCCCCCCC1(c2ccccc2)NC(=O)NC1=O (stereo unspecified) | 4.96 | – | 5
15 | O=C1NC(=O)C(c2ccccc2)(C2CCCCC2)N1 (stereo unspecified) | 2.96 | – | 58
16 | CCCCCCCC1(c2ccccc2)NC(=O)NC1=O (stereo unspecified) | 3.96 | – | 5
